Results from different studies.
Compare with care: the assays were run in different laboratories.
Target: cGMP-dependent protein kinase 1 (PRKG1, Homo sapiens, UniProt Q13976)
One construct used (Q13976 1-671): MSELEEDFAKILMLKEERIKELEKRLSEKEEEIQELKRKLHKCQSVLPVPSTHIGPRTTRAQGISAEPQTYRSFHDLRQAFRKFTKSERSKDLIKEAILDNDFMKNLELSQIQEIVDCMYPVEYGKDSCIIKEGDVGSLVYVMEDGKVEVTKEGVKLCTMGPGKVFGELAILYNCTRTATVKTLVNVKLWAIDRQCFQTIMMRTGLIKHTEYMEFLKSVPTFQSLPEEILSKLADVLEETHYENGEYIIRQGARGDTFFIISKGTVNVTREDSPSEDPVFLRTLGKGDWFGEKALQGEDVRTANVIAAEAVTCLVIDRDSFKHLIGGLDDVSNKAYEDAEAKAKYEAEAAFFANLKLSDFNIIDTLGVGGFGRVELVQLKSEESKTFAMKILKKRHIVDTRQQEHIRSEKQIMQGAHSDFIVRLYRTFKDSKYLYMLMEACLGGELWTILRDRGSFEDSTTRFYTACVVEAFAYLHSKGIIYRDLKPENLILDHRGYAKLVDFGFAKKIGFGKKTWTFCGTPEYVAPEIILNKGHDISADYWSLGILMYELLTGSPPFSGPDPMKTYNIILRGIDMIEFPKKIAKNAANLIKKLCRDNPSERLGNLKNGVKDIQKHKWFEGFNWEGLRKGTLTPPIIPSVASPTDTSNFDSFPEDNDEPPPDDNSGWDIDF

SMILES | observed | mode | method | concentration | measurement | value
CC(C)(C)c1nc(-c2cccc(NS(=O)(=O)c3c(F)cccc3F)c2F)c(-c2ccnc(N)n2)s1 | enzyme activity | inhibitor | radiometric | 1 µM | remaining activity | 96%
Cc1cc(-n2nc(Cc3cc(F)cc(C(F)(F)F)c3)nc2C)ccc1C(N)=O | cell-free assay |  | competition with immobilised ligand | 1 µM | remaining binding | 100%
COc1cc(Cl)c(C(=O)N[C@@H](CN[C@H]2CC[C@@H](N)CC2)Cc2ccc(C#N)cc2)cc1-c1ccc(CN[C@H](C)c2ccc(C)cc2)o1 | enzyme activity | inhibitor |  | 1 µM | remaining activity | 91%
CNC(=O)Nc1ccc2c(c1)CC[C@@]21OC(=O)N(CC(=O)N(Cc2ccc(F)cc2)[C@@H](C)C(F)(F)F)C1=O | cell-free assay |  | competition with immobilised ligand | 1 µM | remaining binding | 100%
COc1cc2ncnc(Nc3ccc(Oc4ccccc4)c(C)c3C)c2cc1OC | enzyme activity | inhibitor |  | 1 µM | inhibition | 4%
CC/C(=N\NC(=O)NCc1cccc(O)c1)c1ccc(O)c(C)c1O | enzyme activity | inhibitor |  | 0.1 µM | inhibition | 55.7%
Cn1cnc(Br)c1C1=CN(c2ncnc3[nH]cnc23)CCS1 | enzyme activity | inhibitor | radiometric | 2 µM | inhibition | 97.4%
CCN(CC)c1ccc(C2=NNC(=O)CC2C)cc1[N+](=O)[O-] (centres unmarked) | enzyme activity | inhibitor |  | 10 µM | remaining activity | 83%
C[C@H](c1ccc(F)cc1)N(Cc1cccc(C(=O)O)c1)C(=O)c1cnc2ccccc2c1 | cell-free assay |  | competition with immobilised ligand | 1 µM | remaining binding | 100%
CN1CC(Oc2cnc(C#N)cc2-c2ccn3nc(NC(=O)C4CC4)cc3c2)C1 | enzyme activity | inhibitor |  | 1 µM | inhibition | 2%
NS(=O)(=O)c1cc(NC(=O)Cc2ccccc2)ccc1Oc1cccc(Cl)c1 | cell-free assay |  | competition with immobilised ligand | 1 µM | remaining binding | 100%
CCCOc1ccc(OC)c(F)c1C(=O)c1ccc(C(=O)N[C@@H]2CNC[C@H]2NC(=O)c2ccc3[nH]ncc3c2)cc1 | enzyme activity | inhibitor |  | 0.1 µM | remaining activity | 15%
CCCS(=O)(=O)Nc1ccc(F)c(C(=O)c2c[nH]c3ncc(-c4ccc(Cl)cc4)cc23)c1F | enzyme activity | inhibitor |  | 1 µM | inhibition | < 10%
CNC(=O)c1cc(Oc2ccc(NC(=O)Nc3ccc(Cl)c(C(F)(F)F)c3)cc2)ccn1 | enzyme activity | inhibitor |  | 10 µM | inhibition | -2%
CC(C)c1ccc(NC(=O)c2cccs2)c(-c2nc3ccccc3[nH]c2=O)c1 | enzyme activity | inhibitor |  | 1 µM | activity vs control | 123%
CS(=O)(=O)N1CCCC(NC(=O)[C@H](CCC2CCCCC2)NC(=O)c2ccc(CNC(=O)c3cnc4ccccn34)cc2)C1 (some centres unmarked) | cell-free assay |  | competition with immobilised ligand | 0.1 µM | remaining binding | 100%
Cc1ccc(C(=O)Nc2ccc(CN3CCN(C)CC3)c(C(F)(F)F)c2)cc1C#Cc1cnc2cccnn12 | enzyme activity | inhibitor |  | 23.5 nM | remaining activity | 72%
